Assay [1] has as its system PBMC. Put plainly: Cytotoxicity against human PBMC cells after 72 hrs by Alamar Blue assay. It is filed as cell-based. A general note: Alamar Blue is a resazurin reagent that responds to reducing activity.
Assay [2] concerns HL-60. The assay can be described thus: Cytotoxicity against human HL60 cells after 72 hrs by MTT assay. It is filed as functional, cell-based. To be noted: HL-60, 72 h. (In general: Tetrazolium assays rely on reduction of a dye to a coloured formazan, in cell work by metabolically active cells.)
Assay [3] relates to MDA-MB-435. The assay can be described thus: Cytotoxicity against human MDA-MB-435 cells after 72 hrs by MTT assay. The format is functional, cell-based. To be noted: MDA-MB-435, 72 h.
Assay [4] deals with HCT-8. The assay can be described thus: Cytotoxicity against human HCT8 cells after 72 hrs by MTT assay. The format is functional, cell-based. To be noted: HCT-8, 72 h.
In assay [5] the test system is SF-295. Put plainly: Cytotoxicity against human SF295 cells after 72 hrs by MTT assay. It is filed as functional, cell-based. To be noted: SF-295, 72 h.
Assay [6] deals with HL-60. The assay can be described thus: Induction of apoptosis in human HL60 cells assessed as apoptotic nuclei at 5 uM after 24 hrs by acridine orange/ethidium bromide staining based fluorescence microscopy. It is filed as functional. The procedure, abridged:
(§1)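 Cells exposed 24 h, with or without 24 h pretreatment with 1-bromoheptane. Cell suspension mixed with acridine orange/ethidium bromide (each 100 in PBS) and spread on slide. 300 cells counted per point by fluorescence microscopy to give % apoptotic cells. Mean ± S.E.M. of three experiments.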

The test system of assay [7] is MDA-MB-435. The assay can be described thus: Induction of apoptosis in human MDA-MB-435 cells assessed as apoptotic nuclei at 5 uM after 24 hrs by acridine orange/ethidium bromide staining based fluorescence microscopy. It is filed as functional. The procedure, abridged: as §1
The subject of assay [8] is HCT-8. The assay can be described thus: Induction of apoptosis in human HCT8 cells assessed as apoptotic nuclei at 5 uM after 24 hrs by acridine orange/ethidium bromide staining based fluorescence microscopy. It is filed as functional. The gist of the method: as §1
Assay [9] deals with SF-295. Put plainly: Induction of apoptosis in human SF295 cells assessed as apoptotic nuclei at 5 uM after 24 hrs by acridine orange/ethidium bromide staining based fluorescence microscopy. It is filed as functional. The procedure, abridged:
as §1

For assay [10], the system named is HL-60. The assay can be described thus: Induction of apoptosis in human HL60 cells assessed as apoptotic nuclei at 5 uM after 24 hrs by acridine orange/ethidium bromide staining based fluorescence microscopy in presence of 1-bromoheptane. It is filed as functional. The gist of the method: as §1
Assay [11] relates to MDA-MB-435. The assay can be described thus: Induction of apoptosis in human MDA-MB-435 cells assessed as apoptotic nuclei at 5 uM after 24 hrs by acridine orange/ethidium bromide staining based fluorescence microscopy in presence of 1-bromoheptane. The format is functional. The procedure, abridged:
as §1

The subject of assay [12] is HCT-8. Put plainly: Induction of apoptosis in human HCT8 cells assessed as apoptotic nuclei at 5 uM after 24 hrs by acridine orange/ethidium bromide staining based fluorescence microscopy in presence of 1-bromoheptane. It is filed as functional. The procedure, abridged:
as §1

For assay [13], the system named is SF-295. Put plainly: Induction of apoptosis in human SF295 cells assessed as apoptotic nuclei at 5 uM after 24 hrs by acridine orange/ethidium bromide staining based fluorescence microscopy in presence of 1-bromoheptane. The format is functional. The gist of the method: as §1

The IC50 is the concentration at which inhibition is half-maximal. Regarding `O=C1c2ccccc2C(=O)c2c1ccc1nc(-c3ccc(O)cc3)[nH]c21`, the IC50 in assay [1], in [2], in assay [3], in assay [4] and in assay [5] was > 14.7 µM throughout. Further, the Activity in assay [6] amounted to 10.7%; in assay [7] it was 9.56%; in assay [8], 8.51%; in [9], 5.93%; in [10], 14.26%; in assay [11], 13.07%. In addition, the Activity is 11.16% in [12] and 10.18% in assay [13].
As to `CC(C)CCC1=C(OC2(CCC(C)C)C(=O)C(=O)c3ccccc3C2=O)C(=O)c2ccccc2C1=O` (stereo not given), the half-inhibitory concentration (IC50) in [1], in assay [2], in assay [3], in assay [4] and in assay [5] was > 10.3 µM throughout. Moreover, the Activity stood at 8.13% in assay [6]; 9.51% in [7]; 8.71% in assay [8]; 7.94% in [9]; 4.17% in assay [10]; 7.44% in [11]. In addition, the Activity in assay [12] is 11.46%; in [13], 8.01%.
For the molecule `Cc1cccc(-c2nc3ccc4c(c3[nH]2)C(=O)c2ccccc2C4=O)c1`, the half-inhibitory concentration (IC50) in [1], in assay [2], in assay [3], in [4] and in assay [5] was > 14.8 µM each time. Further, the Activity in assay [6] came to 7.33%; in assay [7], 9.81%; in assay [8], 12.01%; in assay [9], 10.05%; in assay [10], 6.18%; in assay [11] it was 6.17%. For the same molecule, the Activity in assay [12] stood at 7.28%; in [13], 7.38%.
Turning to `O=C1c2ccccc2C(=O)c2c1ccc1nc(-c3cccc(O)c3)[nH]c21`, the IC50 in assay [1], in assay [2], in assay [3], in [4] and in [5] was > 14.7 µM in each case. Also, the Activity in assay [6] was 10.49%; in assay [7], 12.51%; in [8] it was 12.73%; in assay [9] it was 13.51%; in assay [10] it was 8.17%; in assay [11], 13.75%. Further, the Activity turned out to be 7.25% in [12] and 9.66% in assay [13].
Consider `CCCC1=C(OC2(CCC)C(=O)C(=O)C3=C(CCCC3)C2=O)C(=O)C2=C(CCCC2)C1=O` (stereo not given), for which the IC50 in assay [1], in assay [2], in assay [3], in assay [4] and in assay [5] was > 11.4 µM in each case. Also, the Activity in assay [6] turned out to be 9.13%; in assay [7], 8.56%; in [8], 9.27%; in assay [9] it was 11.73%; in assay [10] it was 11.04%; in [11] it was 12.09%. Further, the Activity in assay [12] is recorded as 11.7%; in [13] it was 13.97%.

For the origin of these results see ChEMBL document CHEMBL1649387, “Synthesis and evaluation of quinonoid compounds against tumor cell lines” (Eur J Med Chem, 2011).
